ChEMBL document CHEMBL1144135, “Synthesis of 11,12-epoxydrim-8,12-en-11-ol, 11,12-diacetoxydrimane, and warburganal from (-)-sclareol” (J Nat Prod, 1999)
In brackets after ≈: the same amount, converted by molar mass.

Tests used:
Type in all cases: functional, cell-based
[1] = tested on: HT-29; experiment: Antitumor activity against human HT-29 cells
Summary of the method: (§1)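 Cells from four lines (P-388, A-549, HT-29, MEL-28) were tested in parallel with reference standards. Activity was read out as IC50 in […], using a previously published antitumor assay protocol.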

[2] = tested on: P388; experiment: Antitumor activity against mouse P388 cells; summary of the method: as §1
[3] = tested on: A549; experiment: Antitumor activity against human A549 cells; summary of the method: as §1
[4] = Antitumor activity against human SK MEL28 cells; conditions: SK-MEL-28; summary of the method: as §1

**Q.** For `CC1(C)CCC[C@]2(C)[C@@H]3C(=CO[C@@H]3O)CC[C@@H]12`, which IC50 [1] is on record?
**A.** 1 µg/mL (≈ 4.23 µM)

**Q.** What about the IC50 [2] of the same molecule?
**A.** 0.5 µg/mL (≈ 2.12 µM)

**Q.** What about the IC50 [3] of the same molecule?
**A.** 0.5 µg/mL (≈ 2.12 µM)

**Q.** And the IC50 [4]?
**A.** 1 µg/mL (≈ 4.23 µM)

**Q.** With `COc1cccc2c1C(=O)c1c(O)c3c(c(O)c1C2=O)C[C@@](O)(C(=O)CO)C[C@@H]3O[C@H]1C[C@H](N)[C@H](O)[C@H](C)O1.Cl` [DOXORUBICIN HYDROCHLORIDE] as the molecule, how does the IC50 [1] read?
**A.** 0.5 µg/mL

**Q.** What about the IC50 [2] of the same molecule?
**A.** 0.1 µg/mL

**Q.** And the IC50 [3]?
**A.** 0.025 µg/mL

**Q.** What about the IC50 [4] of the same molecule?
**A.** 0.5 µg/mL

**Q.** With `O=c1[nH]cc(F)c(=O)[nH]1` [FLUOROURACIL] as the molecule, how does the IC50 [1] read?
**A.** 0.1 µg/mL (≈ 0.769 µM)

**Q.** And the IC50 [2]?
**A.** 0.02 µg/mL (≈ 0.154 µM)

**Q.** What about the IC50 [3] of the same molecule?
**A.** 0.1 µg/mL (≈ 0.769 µM)

**Q.** And the IC50 [4]?
**A.** 0.1 µg/mL (≈ 0.769 µM)

**Q.** With `CN(Cc1cnc2nc(N)nc(N)c2n1)c1ccc(C(=O)N[C@@H](CCC(=O)O)C(=O)O)cc1` [METHOTREXATE] as the molecule, how does the IC50 [1] read?
**A.** 0.01 µg/mL (≈ 0.022 µM)

**Q.** And the IC50 [2]?
**A.** 0.002 µg/mL (≈ 0.0044 µM)

**Q.** What about the IC50 [3] of the same molecule?
**A.** 0.005 µg/mL (≈ 0.011 µM)

**Q.** And the IC50 [4]?
**A.** 0.01 µg/mL (≈ 0.022 µM)

**Q.** Which IC50 [1] does the source give for `CC1(C)CCC[C@]2(C)[C@@H](C=O)C(C=O)=CC[C@@H]12` [POLYGODIAL] here?
**A.** 2.5 µg/mL (≈ 10.7 µM)

**Q.** And the IC50 [2]?
**A.** 1.2 µg/mL (≈ 5.12 µM)

**Q.** And the IC50 [3]?
**A.** 2.5 µg/mL (≈ 10.7 µM)

**Q.** What about the IC50 [4] of the same molecule?
**A.** 2.5 µg/mL (≈ 10.7 µM)
